Reference: ChEMBL document CHEMBL4385644, “Phenylhydrazides as inhibitors of Leishmania amazonensis arginase and antileishmanial activity” (Bioorg Med Chem, 2019)
The source made the active and inactive calls. The rule behind the calls is not given here.

Columns and labels:
[1] = molecular target: Arginase (Leishmania amazonensis) (UniProt O96394); test: (§1) Ratio of Ki to Kis for inhibition of recombinant Leishmania amazonensis arginase expressed in Escherichia coli assessed as reduction in urea production using L-arginine as substrate by Berthelot colorimetric method based Dixon/Cornish-Bowden plot analysis relative to control
Arginase [2] = molecular target: T1, Arginase (Leishmania amazonensis, UniProt O96394); test: as §1, with “Competitive” for “Ratio of Ki to Kis for”, “production by measuring dissociation constant for enzyme-inhibitor complex” for “production”
Method in brief: (§2)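 Urea read by the Berthelot method. Ki and Kis taken from Dixon and Cornish-Bowden plots; Cornish-Bowden slopes compared statistically. Points are means of three independent experiments run in duplicate; constants given as mean ± SEM.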

[3] = molecular target: Arginase (Leishmania amazonensis) (UniProt O96394); test: Inhibition of recombinant Leishmania amazonensis arginase expressed in Escherichia coli assessed as reduction in urea production at 100 uM using L-arginine as substrate by Berthelot colorimetric method relative to control
[4] = molecular target: Arginase (Leishmania amazonensis) (UniProt O96394); test: as §1, with “Mixed type” for “Ratio of Ki to Kis for”, “production by measuring dissociation constant for enzyme-substrate-inhibitor complex” for “production”; method in brief: as §2
Leishmania amazonensis [5] = test: Antileishmanial activity against Leishmania amazonensis MHOM/BR/1973/M2269 promastigotes assessed as inhibition of parasite growth incubated for 72 hrs by MTT assay; format: functional, organism-based; conditions: MHOM/BR/1973/M2269, 72 h
Method in brief: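 MHOM/BR/1973/M2269 promastigotes grown to stationary phase in M199 with 10% FBS, 5 ppm hemin, streptomycin and penicillin; 5.0 × 10^5 cells exposed 72 h to compounds at 100 µM to 0.78 µM (amphotericin B control, 10 µM downward). Formazan dissolved in DMSO and read at 570 nm. EC50 from a normalized variable-slope sigmoidal fit; mean ± SEM.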

Arginase [6] = molecular target: T1, Arginase; test: Inhibition of recombinant Leishmania amazonensis arginase expressed in Escherichia coli assessed as reduction in urea production using L-arginine as substrate by Berthelot colorimetric method relative to control
Method in brief: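 Arginase overexpressed in E. coli and purified. Urea formed was measured colorimetrically by the Berthelot method. IC50 given as mean ± SEM.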

Leishmania amazonensis [7] = test: Antileishmanial activity against Leishmania amazonensis MHOM/BR/1973/M2269 promastigotes assessed as inhibition of parasite growth at 100 uM incubated for 72 hrs by MTT assay; format: functional, organism-based
Method in brief: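 Single-concentration screen at 100 µM. Stationary-phase MHOM/BR/1973/M2269 promastigotes in supplemented M199, 5.0 × 10^5 cells, exposed 72 h. Formazan dissolved in DMSO and read at 570 nm.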

SMILES	Ratio [1]	Ki (Arginase [2]) [µM]	inhibition [3]	Kis [4] [µM]	EC50 (Leishmania amazonensis [5]) [µM]	IC50 (Arginase [6]; read-out: IC50) [µM]	IC50 (Arginase [6])	growth inhibition (GI) (Leishmania amazonensis [7])
CC(=O)Nc1ccccc1C(F)(F)C(=O)NCc1ccccc1	5	32	> 70%	6.5	> 100	37	–	–
CC(=O)Nc1ccccc1C(F)(F)C(=O)NNc1ccccn1	–	–	8%	–	> 100	> 100	–	–
CC(=O)Nc1ccccc1C(F)(F)C(=O)Nc1ccccc1	–	–	inactive	–	–	–	Not Active	–
CC(=O)Nc1ccccc1C(F)(F)C(=O)NNc1ccccc1	–	5.1	> 70%	–	12.7	12	–	Active
CC(=O)Nc1ccccc1C(F)(F)C(=O)Nc1ccc(Cl)cc1	–	–	inactive	–	–	–	Not Active	–
CC(=O)Nc1ccc(C)cc1C(F)(F)C(=O)NC(C)C	–	–	inactive	–	–	–	Not Active	–
CC(=O)Nc1ccc(C)cc1C(F)(F)C(=O)NNc1ccccc1	–	1.3	> 70%	26	> 100	12	–	–
C[C@@H]1[C@H](O)[C@@H](C)/C=C/C=C/C=C/C=C/C=C/C=C/C=C/[C@H](O[C@@H]2O[C@H](C)[C@@H](O)[C@H](N)[C@@H]2O)C[C@@H]2O[C@](O)(C[C@@H](O)C[C@@H](O)[C@H](O)CC[C@@H](O)C[C@@H](O)CC(=O)O[C@H]1C)C[C@H](O)[C@H]2C(=O)O [AMPHOTERICIN B]	–	–	–	–	0.33	–	Not Active	–
CC(=O)Nc1ccc(C)cc1C(F)(F)C(=O)NNc1ccccn1	–	–	–	–	> 100	> 100	–	–
CC(=O)Nc1ccccc1C(F)(F)C(=O)NNc1ccc(C(F)(F)F)cc1	–	26	> 70%	11	> 100	38	–	–
